Published values gathered from unrelated publications.
Lines come from different studies, so protocols differ.
CDK18 with cyclin Y: Cyclin-dependent kinase 18, with cyclin Y (CDK18, Homo sapiens, UniProt Q07002)
CDK18: Cyclin-dependent kinase 18 (CDK18, Homo sapiens, UniProt Q07002)

Compound	target	test	conditions	quantity	result
CN1CC(Oc2cnc(C#N)cc2-c2ccn3nc(NC(=O)C4CC4)cc3c2)C1	CDK18 with cyclin Y	enzyme activity, inhibitor	1 µM	inhibition	1%
O=C(Nc1cnn(-c2csc(C(=O)NC3COC3)c2)c1)Nc1ccccc1Cl	CDK18 with cyclin Y	enzyme activity, inhibitor	5 µM	remaining activity	101%
O=[N+]([O-])c1cccc2[nH]c(CNc3nc(N4CCOCC4)nc4c3ncn4-c3ccsc3)nc12	CDK18	binding, competition with immobilised ligand	10 µM	binding vs control	62%
COc1cc(Cl)c(C(=O)N[C@@H](CN[C@H]2CC[C@@H](N)CC2)Cc2ccc(C#N)cc2)cc1-c1ccc(CN[C@H](C)c2ccc(C)cc2)o1	CDK18 with cyclin Y	enzyme activity, inhibitor	1 µM	remaining activity	103%
Nc1ncnc2occ(-c3ccc(NC(=O)Nc4cc(C(F)(F)F)ccc4F)cc3)c12	CDK18	cell-free assay, inhibitor	20 µM	remaining signal	0.1%
Cc1ccc(C(=O)NCc2ccsc2)cc1C#Cc1cn(C(C)C)c2ncnc(N)c12	CDK18 with cyclin Y	enzyme activity, inhibitor	1 µM	activity vs control	82%
Cc1sc(C(=O)NC2COC2)cc1-n1cc(NC(=O)Nc2c(F)cccc2Cl)cn1	CDK18 with cyclin Y	enzyme activity, inhibitor	10 µM	remaining activity	119%
CSc1cccnc1N1CCN(Cc2nc3ccccc3[nH]2)CC1	CDK18	cell-free assay, competition with immobilised ligand	1 µM	remaining binding	100%
Fc1cccc(-n2cnc3c(NCc4nc5c(F)c(F)ccc5[nH]4)nc(N4CCOCC4)nc32)c1	CDK18	binding, competition with immobilised ligand	10 µM	binding vs control	37%
O=C(NS(=O)(=O)c1ccc(NCC2CCOCC2)c([N+](=O)[O-])c1)c1ccc(N2CCN(Cc3ccc(C(F)(F)F)cc3-c3ccc(Cl)cc3)CC2)cc1Oc1cnc2[nH]ccc2c1	CDK18	cell-free assay, competition with immobilised ligand	1 µM	remaining binding	100%
Cc1ccc(C(=O)Nc2ccc(CN3CCN(C)CC3)c(C(F)(F)F)c2)cc1C#Cc1cnc2cccnn12	CDK18	enzyme activity, inhibitor	23.5 nM	remaining activity	89%
